# What was measured:
# Rattus norvegicus [1] = assay: Oral diuretic activity was evaluated by measuring Na+ excretion in Rat at 9 mg/kg […] ( 0-5 hr); assay type: ADME, organism-based, Urine; set-up: dose 9 mg/kg; conditions: in vivo, ip
# Outline: (§1)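 Female Charles-River rats (150–170 g) were kept overnight on a sugar diet with water ad libitum. Compound was dissolved in DMF, then diluted with water containing Tween 80 (3 drops/100 mL) to a final 4% DMF, and given po in 5.0 mL. Rats were housed three per metabolism cage. Urine from 0–5 h was analysed for Na+, K+ and Cl−, with concurrent placebo controls. Values are mequiv × 100 per cage, geometric mean of three cages per dose.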
# Canis familiaris [2] = assay: Oral diuretic activity was evaluated by measuring Na+ excretion in dog at 0.6 mg/kg after ip administration ( 0-6 hr); assay type: ADME, organism-based, Canis lupus familiaris, Urine; set-up: dose 0.6 mg/kg, route intraperitoneal; conditions: in vivo
# Outline: (§2)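 Spontaneous urine was pooled with bladder urine collected by catheterization at 6 h. Volume was measured and Na+, K+ and Cl− were determined by standard methods. Values are geometric means.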
# Canis familiaris [3] = assay: Oral diuretic activity was evaluated by measuring Na+ excretion in dog at 1.8 mg/kg after […] ( 0-6 hr); assay type: ADME, organism-based, Canis lupus familiaris, Urine; set-up: dose 1.8 mg/kg; conditions: in vivo
# Outline: (§3)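 Dogs; spontaneous urine was pooled with bladder urine drained by catheter at the end of 6 h. Urine volume was measured, and aliquots were assayed for Na+, K+ and Cl− by standard methods. Values are geometric means, expressed as mequiv over 0–6 h.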
# Canis familiaris [4] = assay: Oral diuretic activity was evaluated by measuring Na+ excretion in dog at 16.2 mg/kg after […] ( 0-6 hr); assay type: ADME, organism-based, Canis lupus familiaris, Urine; set-up: dose 16.2 mg/kg; conditions: in vivo; outline: as §3
# Canis familiaris [5] = assay: Oral diuretic activity was evaluated by measuring K+ excretion in dog at 5.4 mg/kg after ip administration ( 0-6 hr); assay type: ADME, organism-based, Canis lupus familiaris, Urine; set-up: dose 5.4 mg/kg, route intraperitoneal; conditions: in vivo; outline: as §2
# Rattus norvegicus [6] = assay: Oral diuretic activity was evaluated by measuring Na+ excretion in Rat at 27 mg/kg […] ( 0-5 hr); assay type: ADME, organism-based, Urine; set-up: dose 27 mg/kg; outline: as §1
# Rattus norvegicus [7] = assay: Oral diuretic activity was evaluated by measuring Na+ excretion in Rat at 81 mg/kg […] ( 0-5 hr); assay type: ADME, organism-based, Urine; set-up: dose 81 mg/kg; outline: as §1
# Canis familiaris [8] = assay: Oral diuretic activity was evaluated by measuring Na+ excretion in dog at 5.4 mg/kg after ip administration ( 0-6 hr); assay type: ADME, organism-based, Canis lupus familiaris, Urine; set-up: dose 5.4 mg/kg, route intraperitoneal; conditions: in vivo
# Outline: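 Urine collected over 0–6 h: spontaneous voids were pooled with bladder urine taken by catheterization at 6 h. Urine volume was measured, and aliquots were analysed for Na+, K+ and Cl− by standard methods. Electrolyte excretion is reported as geometric means.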
# Rattus norvegicus [9] = assay: Oral diuretic activity was evaluated by measuring K+ excretion in Rat at 3 mg/kg after […] ( 0-5 hr); assay type: ADME, organism-based, Urine; set-up: dose 3 mg/kg
# Outline: (§4)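 Female Charles-River rats (150–170 g) were kept overnight on a sugar diet with water ad libitum. Test substance was dissolved in DMF and diluted with water containing Tween 80 to a final 4% DMF vehicle, then given po in 5.0 mL. Rats were housed three per metabolism cage, and 0–5 h urine was assayed for Na⁺, K⁺ and Cl⁻ alongside concurrent placebo groups. Values are mequiv × 100 per cage, geometric means of three cages per dose.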
# Rattus norvegicus [10] = assay: Oral diuretic activity was evaluated by measuring K+ excretion in Rat at 81 mg/kg […] ( 0-5 hr); assay type: ADME, organism-based, Urine; set-up: dose 81 mg/kg; outline: as §4
# Rattus norvegicus [11] = assay: Oral diuretic activity was evaluated by measuring K+ excretion in Rat at 9 mg/kg […] ( 0-5 hr); assay type: ADME, organism-based, Urine; set-up: dose 9 mg/kg; outline: as §4
# Canis familiaris [12] = assay: Oral diuretic activity was evaluated by measuring K+ excretion in dog at 0.6 mg/kg after […] ( 0-6 hr); assay type: ADME, organism-based, Canis lupus familiaris, Urine; set-up: dose 0.6 mg/kg, route intraperitoneal; conditions: in vivo
# Canis familiaris [13] = assay: Oral diuretic activity was evaluated by measuring K+ excretion in dog at 1.8 mg/kg after ip administration ( 0-6 hr); assay type: ADME, organism-based, Canis lupus familiaris, Urine; set-up: dose 1.8 mg/kg, route intraperitoneal; conditions: in vivo; outline: as §2
# Rattus norvegicus [14] = assay: Evaluated for salidiuretic activity measured as sodium ion excretion in Rat, administered orally at a dose of 50 mg/kg; assay type: functional, Urine; set-up: unit not given beside the values; conditions: route oral
# Outline: (§5)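 Female Charles-River rats (150–170 g), overnight on sugar diet with water ad libitum. Compound dissolved in DMF, diluted with water containing Tween 80 (final 4% DMF), given po in 5.0 mL; concurrent vehicle placebo. Three rats per metabolism cage; 0–5 h urine analysed for Na+, K+, Cl-. Values: mequiv × 100 per cage, geometric means of three cages per dose; scored 0–6 by Na+.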
# [15] = Compound administered orally at a dose of 5 mg/kg was evaluated for salidiuretic activity measured as sodium ion excretion in Rat; assay type: organism-based; set-up: dose 5 mg/kg; conditions: Urine; outline: as §5
# Canis familiaris [16] = assay: Oral diuretic activity was evaluated by measuring Cl- excretion in dog at 5.4 mg/kg after […] ( 0-6 hr); assay type: ADME, organism-based, Canis lupus familiaris, Urine; set-up: dose 5.4 mg/kg, route intraperitoneal; conditions: in vivo
# [17] = Evaluated for salidiuretic activity measured as sodium ion excretion in Rat, administered orally at a dose of 16.5 mg/kg; assay type: organism-based; set-up: dose 16.5 mg/kg; conditions: Urine; outline: as §5
# Rattus norvegicus [18] = assay: Oral diuretic activity was evaluated by measuring Cl- excretion in Rat at 27 mg/kg after […] ( 0-5 hr); assay type: ADME, organism-based, Urine; set-up: dose 27 mg/kg, route intraperitoneal; conditions: in vivo
# Rattus norvegicus [19] = assay: Oral diuretic activity was evaluated by measuring Cl- excretion in Rat at 3 mg/kg after […] ( 0-5 hr); assay type: ADME, organism-based, Urine; set-up: dose 3 mg/kg, route intraperitoneal; conditions: in vivo
# Rattus norvegicus [20] = assay: Oral diuretic activity was evaluated by measuring Cl- excretion in Rat at 9 mg/kg […] ( 0-5 hr); assay type: ADME, organism-based, Urine; set-up: dose 9 mg/kg; conditions: in vivo; outline: as §4
# Canis familiaris [21] = assay: Oral diuretic activity was evaluated by measuring Cl- excretion in dog at 0.6 mg/kg after […] ( 0-6 hr); assay type: ADME, organism-based, Canis lupus familiaris, Urine; set-up: dose 0.6 mg/kg, route intraperitoneal; conditions: in vivo
# Canis familiaris [22] = assay: Oral diuretic activity was evaluated by measuring Cl- excretion in dog at 1.8 mg/kg after […] ( 0-6 hr); assay type: ADME, organism-based, Canis lupus familiaris, Urine; set-up: dose 1.8 mg/kg, route intraperitoneal; conditions: in vivo
# Canis familiaris [23] = assay: Oral diuretic activity was evaluated by measuring Cl- excretion in dog at 16.2 mg/kg after […] ( 0-6 hr); assay type: ADME, organism-based, Canis lupus familiaris, Urine; set-up: dose 16.2 mg/kg, route intraperitoneal; conditions: in vivo
# Rattus norvegicus [24] = assay: Maximum fall in mean arterial blood pressure was measured in SH rats when compound was administered at 20 mg/kg perorally; assay type: functional; conditions: route oral
# Canis familiaris [25] = assay: Oral diuretic activity was evaluated by measuring K+ excretion in dog at 16.2 mg/kg after ip administration ( 0-6 hr); assay type: ADME, organism-based, Canis lupus familiaris, Urine; set-up: dose 16.2 mg/kg, route intraperitoneal; conditions: in vivo; outline: as §2
# Rattus norvegicus [26] = assay: Oral diuretic activity was evaluated by measuring Na+ excretion in Rat at 3 mg/kg […] ( 0-5 hr); assay type: ADME, organism-based, Urine; set-up: dose 3 mg/kg; conditions: in vivo, ip; outline: as §1
# Rattus norvegicus [27] = assay: Oral diuretic activity was evaluated by measuring K+ excretion in Rat at 27 mg/kg after po administration ( 0-5 hr); conditions: in vivo
# Rattus norvegicus [28] = assay: Oral diuretic activity was evaluated by measuring Cl- excretion in Rat at 81 mg/kg after po administration ( 0-5 hr); conditions: in vivo
# Rattus norvegicus [29] = assay: Compound administered orally at a dose of 1 mg/kg was evaluated for salidiuretic activity measured as sodium ion excretion in Rat; conditions: in vivo, po
structure (smiles),measurement,setting,value
CCc1c(Cl)c(C)c(CN)c(O)c1Cl.Cl,Diuretic activity,Rattus norvegicus [1],2.02
same,Diuretic activity,Canis familiaris [2],8.12
same,Diuretic activity,Canis familiaris [3],19.43
same,Diuretic activity,Canis familiaris [4],33.33
same,Diuretic activity,Canis familiaris [5],5.9
same,Diuretic activity,Rattus norvegicus [6],2.17
same,Diuretic activity,Rattus norvegicus [7],2.29
same,Diuretic activity,Canis familiaris [8],33.15
same,Diuretic activity,Rattus norvegicus [9],0.44
same,Diuretic activity,Rattus norvegicus [10],0.44
same,Diuretic activity,Rattus norvegicus [11],0.56
same,Diuretic activity,Canis familiaris [12],2.01
same,Diuretic activity,Canis familiaris [13],3.62
same,Diuretic activity,Rattus norvegicus [14],3.6
same,Diuretic activity,[15],2.6
same,Diuretic activity,Canis familiaris [16],37.15
same,Diuretic activity,[17],3.3
same,Diuretic activity,Rattus norvegicus [18],3.14
same,Diuretic activity,Rattus norvegicus [19],1.62
same,Diuretic activity,Rattus norvegicus [20],2.84
same,Diuretic activity,Canis familiaris [21],9.91
same,Diuretic activity,Canis familiaris [22],22.93
same,Diuretic activity,Canis familiaris [23],38.78
same,MAP,Rattus norvegicus [24],10 mmHg
same,Diuretic activity,Canis familiaris [25],6.25
same,Diuretic activity,Rattus norvegicus [26],1.14
same,Diuretic activity,Rattus norvegicus [27],0.55
same,Diuretic activity,Rattus norvegicus [28],3.2
same,Diuretic activity,Rattus norvegicus [29],0.7

# From ChEMBL document CHEMBL1121573, “2-(Aminomethyl)phenols, a new class of saluretic agents. 1. Effects of nuclear substitution” (J Med Chem, 1980)
